The source of these data is ChEMBL document CHEMBL4334444, “Studies of Jatrogossone A as a Reactive Oxygen Species Inducer in Cancer Cellular Models” (J Nat Prod, 2019).

Assay [1] has as its system KOPN-8. Description: Cell cycle arrest in human KOPN8 cells assessed as increase in accumulation at S phase at 2 uM incubated for 24 hrs by propidium iodide staining based flow cytometric analysis. Type of assay: functional. Summed up: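 KOPN-8 cells plated at 1.00 × 10^6 cells/plate and held 12 h at 37 °C in 5% CO2, then treated for 24 h. Cells were fixed in cold methanol, RNase-treated and stained with PI (50 μg/mL). Cell-cycle distribution by flow cytometry, with DMSO as vehicle control.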

Assay [2] concerns U2OS. In words: Induction of ROS generation in human U2OS cells at 10 to 30 uM incubated for 1 hr in presence of NAC by CellROX green reagent based fluorescence assay. Type of assay: functional, cell-based. In short, it runs like this:
(§1)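 CellROX green assay in MCF-7 or U2OS cells. Cells were exposed to test compound for 1 h at 37 °C alongside 0.5% DMSO (negative control) and menadione 10–30 μM (positive control), with or without NAC (50–500 μM) as scavenger. CellROX was then added at 5 μM final for 30 min. Cells were PBS-washed, fixed in 4% paraformaldehyde for 15 min, and fluorescence read at 535 nm.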

Assay [3] deals with KOPN-8. In words: Induction of apoptosis in human KOPN8 cells assessed as increase in cleaved PARP 1 level at 10 uM by Western blot analysis. Type of assay: functional, cell-based. Summed up:
(§2)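 Western blot of KOPN-8 and MCF-7 lysates made in RIPA-type buffer (Tris pH 7.5, Triton X-100, deoxycholate, SDS) with protease and phosphatase inhibitors. 30 μg protein per lane was run on 4–12% Bis-Tris SDS-PAGE and transferred to nitrocellulose. Blots were probed for cleaved caspase-7 and PARP-1 and detected with IR-dye secondaries. Menadione served as positive control: 10 μM in KOPN-8, 30 μM in MCF-7. Blots are representative of three independent experiments.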
(In western blotting, separated proteins are transferred to a membrane and probed.)

Assay [4] has as its system MCF7. Description: Induction of apoptosis in human MCF7 cells assessed as increase in cleaved PARP 1 level at 30 uM by Western blot analysis. Type of assay: functional, cell-based. In short, it runs like this: as §2
In assay [5] the test system is MCF7. In words: Induction of apoptosis in human MCF7 cells assessed as increase in cleaved caspase 7 level at 30 uM by Western blot analysis. Type of assay: functional, cell-based. Summed up:
as §2

The subject of assay [6] is U2OS. Description: Induction of ROS generation in human U2OS cells at 10 to 30 uM incubated for 1 hr by CellROX green reagent based fluorescence assay. Type of assay: functional, cell-based. In short, it runs like this: as §1
The test system of assay [7] is MCF7. Description: Induction of ROS generation in human MCF7 cells at 10 to 30 uM incubated for 1 hr in presence of NAC by CellROX green reagent based fluorescence assay. Type of assay: functional, cell-based. Summed up:
(§3)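 CellROX green ROS assay: cells exposed 1 h at 37 °C (30 μM) with DMSO 0.5% (v/v) negative control, menadione 10 μM positive control, ± NAC (100 μM per figure legend). CellROX green added at 5 μM final, 30 min more; washed, fixed in 4% paraformaldehyde 15 min, fluorescence read at 485 ex/535 em. Mean and SD of at least three experiments; two-way ANOVA.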

The subject of assay [8] is KOPN-8. In words: Induction of apoptosis in human KOPN8 cells assessed as increase in cleaved caspase 7 level at 10 uM by Western blot analysis. Type of assay: functional, cell-based. In short, it runs like this: as §2
In assay [9] the test system is MCF7. Description: Induction of ROS generation in human MCF7 cells at 10 to 30 uM incubated for 1 hr by CellROX green reagent based fluorescence assay. Type of assay: functional, cell-based. In short, it runs like this:
as §3

The source made the active and inactive calls. The calls are words filed in the database; no cut-off is given here.

`CN[C@@H]1C[C@H]2O[C@@](C)([C@@H]1OC)n1c3ccccc3c3c4c(c5c6ccccc6n2c5c31)C(=O)NC4`: in assay [1], the outcome was Active.
For `CC1=CC(=O)c2ccccc2C1=O`, the outcome in [2] and in [7] was inactive. In addition, the result in assay [3], in assay [4], in assay [5], in assay [6], in [8] and in [9] was Active.
